# Pf Dd2 inh = P. falciparum Dd2 growth inhibitors, primary screen, SYBR Green fluorescence, single dose replicates; 72 h; active compounds read low; activity change, % at 10 µM; 94,000 tested, 2.3% active; AID 1159554, 2015; in the data active = activity change below about -80%; inconclusive = no clear call, values can overlap the other calls
# T cruzi growth-1 = T. cruzi intracellular proliferation inhibitors, primary screen, cell-based, beta-gal Tulahuen parasites, NIH3T3 host, luminescence; T. cruzi beta-gal in NIH3T3, GalScreen luminescence, 90 h; inhibition, % at 8.34 µM; 77,000 tested, 5.9% active; AID 624255, 2012;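 active = mean inhibition above about 93%, with at least 55% of replicates each passing it, limit read from the data, passing the limit was not always enough; inconclusive = only one of those two conditions holds; inactive = neither condition holds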
# KDM4C inh = inhibitors of GASC-1 (KDM4C) histone demethylase, primary screen, biochemical, single concentration HTS | Lysine-specific demethylase 4C (Homo sapiens), Q9H3R0 | GST-KDM4C 2-372, H3K9me3 peptide, LANCE TR-FRET | inhibition, % at 12.5 µM | 96,000 tested, 0.15% active | AID 720574, 2013;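 active = mean replicate inhibition above about 25%, with at least 55% of replicates also reaching it, limit read from the data, passing the limit was not always enough; inconclusive = only one of those two conditions met; inactive = neither condition met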
# Target sequence (Q9H3R0 2-372 limits assumed): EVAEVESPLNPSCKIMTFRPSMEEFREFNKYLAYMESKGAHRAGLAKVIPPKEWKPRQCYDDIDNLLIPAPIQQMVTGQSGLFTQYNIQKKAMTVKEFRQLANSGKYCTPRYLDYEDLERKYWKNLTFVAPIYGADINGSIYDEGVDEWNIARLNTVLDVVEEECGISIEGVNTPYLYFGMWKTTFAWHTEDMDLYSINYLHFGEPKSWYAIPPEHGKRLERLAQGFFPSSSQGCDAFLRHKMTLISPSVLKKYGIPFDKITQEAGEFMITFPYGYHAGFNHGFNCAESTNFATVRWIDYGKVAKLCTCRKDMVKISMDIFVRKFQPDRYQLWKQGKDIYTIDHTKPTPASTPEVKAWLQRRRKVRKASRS
#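 Test system – GST-tagged GASC-1 (JMJD2C) catalytic fragment, aa 2-372 · Medium – HEPES buffer, pH 7.5, plus ascorbate · Reagent – H3K9me3 peptide with Fe(II)/2OG · Compound – one test concentration per compound · Timing – 30 min reaction, 60 min detection, RT · Technique – TR-FRET with Eu antibody and ULight streptavidin, EDTA stop · Read-out basis – inhibition from TR-FRET ratio decrease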
# IDH1 mut inh = inhibitors of IDH1 R132H reductase, primary screen, biochemical, plate reader, single point | Isocitrate dehydrogenase [NADP] cytoplasmic (Homo sapiens), O75874 | diaphorase/resazurin fluorescence, 60 min | inhibition, % at 10 µM | 70,000 tested, 0.18% active; in the data active = inhibition above about 34%; inconclusive = no clear call, values can overlap the other calls; inactive = below about 11%;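 also: 0% = DMSO and 100% = no enzyme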
# T cruzi growth-2 = T. cruzi intracellular proliferation inhibitors, confirmation, cell-based, NIH3T3 host, beta-gal parasite, luminescence, cherry-pick. shares compounds with T cruzi growth-1. T. cruzi beta-gal in NIH3T3, GalScreen luminescence, 90 h. inhibition, % at 8.35 µM. 5,600 tested, 72% active. AID 651739, 2012;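 active = mean replicate inhibition above about 95% and at least 55% of replicates individually reaching it, limit read from the data; inconclusive = only one of the two criteria is met; inactive = neither criterion is met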
# T cruzi growth-3 = inhibitors of intracellular T. cruzi replication, confirmation, NIH3T3 host cells, beta-gal parasites, cherry-pick, set 2. AID 651740, 2012. inhibition, % at 2.09 µM. 5,600 tested, 21% active. T. cruzi beta-gal in NIH3T3, GalScreen luminescence, 90 h. shares compounds with T cruzi growth-1;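 active = mean inhibition above about 95%, with at least 55% of replicates also reaching it, limit read from the data; inconclusive = meets just one of the two conditions; inactive = meets neither condition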;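 also: plate controls were neutral control median for no effect and positive control median for full effect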
# 3T3 cytotox = cytotoxicity in mouse NIH/3T3 fibroblasts, confirmation, cytotoxicity control for T. cruzi proliferation inhibitor project, cell-based, cherry-pick, single point. cytotoxicity (signal decrease), % at 8.35 µM. 5,600 tested, 14% active. AID 651742, 2012. shares compounds with T cruzi growth-1. NIH/3T3 viability, CellTiter-Glo ATP luminescence, 90 h;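 active = mean signal decrease across replicates above about 35% based on untreated-well scatter, with enough replicates individually passing, limit read from the data; inconclusive = no rule stated though some were filed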;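 also: 0% = median of neutral control wells and 100% = median of positive control wells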
# NIH3T3 tox 2 = NIH/3T3 fibroblast cytotoxicity, confirmation, cytotoxicity control, cell-based, cherry-pick, single point, set 2; NIH/3T3 viability, CellTiter-Glo ATP luminescence, 90 h; shares compounds with T cruzi growth-1; AID 651744, 2012; 5,600 tested, 56% active; inhibition, % at 24.9 µM;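 active = mean loss of cell viability signal at or above a set limit, and enough replicates individually reaching it; inconclusive = meets only the mean limit or only the replicate share; inactive = meets neither condition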;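 also: 0% = median of neutral control wells and 100% = median of positive control wells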
# The depositor's hits bear a star; ? = inconclusive; nt = not tested or not shown. Only some compounds are listed: those with a hit (about 5.8% of all), similar ones and a draw of the others.
SMILES,Pf Dd2 inh,T cruzi growth-1,KDM4C inh,IDH1 mut inh,T cruzi growth-2,T cruzi growth-3,3T3 cytotox,NIH3T3 tox 2
C[C@H](CO)N1C[C@H](C)[C@@H](CN(C)S(=O)(=O)c2ccc(F)cc2)Oc2c(NC(=O)C3CCCCC3)cccc2C1=O,-22,13,14,nt,nt,nt,nt,nt
COc1ccc(S(=O)(=O)N(C)C[C@H]2OCCCC[C@@H](C)Oc3ccc(NS(=O)(=O)c4cn(C)cn4)cc3C(=O)N([C@@H](C)CO)C[C@H]2C)cc1,-48,103*,-1,nt,107*,33,-27,-14
CS(=O)(=O)N1CCCCN2[C@H](CO)[C@@H](c3ccc(C#Cc4ccccn4)cc3)[C@H]2C1,9,?,2,nt,91,9,-6,2
Cc1noc(C)c1NC(=O)N(C)C[C@H]1Oc2ccc(NS(=O)(=O)c3ccccc3)cc2C(=O)N([C@@H](C)CO)C[C@H]1C,20,9,0,2,nt,nt,nt,nt
C[C@@H]1CCCCO[C@@H](CN(C)S(=O)(=O)c2ccccc2)[C@@H](C)CN([C@H](C)CO)C(=O)c2cc(NC(=O)Nc3ccccc3)ccc2O1,-59,36,0,0,nt,nt,nt,nt
C[C@H]1CN([C@@H](C)CO)C(=O)c2cc(NC(=O)Cc3cn(C)c4ccccc34)ccc2O[C@H]1CN(C)Cc1ccc(C(F)(F)F)cc1,-5,?,-1,0,101*,47,-10,34
O=C(Nc1ccccc1)N1CCCCN2[C@H](CO)[C@H](c3ccc(C4=CCCCC4)cc3)[C@@H]2C1,8,?,1,nt,115*,65,-7,94*
C/C=C/c1ccc([C@@H]2[C@@H](CO)N3CCCCN(C(=O)Nc4cc(F)ccc4F)C[C@@H]23)cc1,-43,79,-2,nt,nt,nt,nt,nt
C[C@@H]1CN([C@@H](C)CO)S(=O)(=O)c2ccc(C3=CCCC3)cc2O[C@@H]1CN(C)Cc1ccccc1F,-77,114*,1,nt,99*,110*,-4,104*
O=C(NC[C@@H]1N[C@@H](CO)[C@@H]1c1ccc(-c2ccccc2F)cc1)c1ccccn1,-17,102*,-3,nt,45,13,-10,-7
COc1ccc(S(=O)(=O)Nc2ccc3c(c2)C(=O)N([C@@H](C)CO)C[C@H](C)[C@H](CN(C)C(=O)NC(C)C)O3)cc1,3,109*,2,1,-5,-16,1,-10
C[C@H](CO)N1C[C@H](C)[C@H](CN(C)C(=O)Nc2ccc(C(F)(F)F)cc2)OCCCC[C@H](C)Oc2ccc(NS(=O)(=O)c3cccs3)cc2C1=O,-20,97*,1,7,97*,105*,-2,1
COc1ccccc1NC(=O)N1CCCCN2[C@H](C1)[C@@H](c1ccc(C#Cc3ccccc3)cc1)[C@@H]2CO,-48,107*,-3,nt,99*,109*,36*,105*
CCCNC(=O)[C@@H]1[C@@H](CO)[C@@H]2Cn3c(ccc(/C=C/c4ccccc4)c3=O)[C@@H]2N1CC1CC1,-18,9,4,nt,nt,nt,nt,nt
COc1cccc(C(=O)Nc2ccc3c(c2)OC[C@@H](C)N(CCc2ccccc2)C[C@@H](C)[C@@H](OC)CN(C)C3=O)c1,-55,68,1,0,nt,nt,nt,nt
CN(C)C(=O)[C@H]1[C@H](CO)[C@H]2Cn3c(ccc(-c4ccccc4)c3=O)[C@@H]1N2C(=O)C1CCC1,nt,44,-1,nt,nt,nt,nt,nt
C/C=C/c1ccc2c(c1)O[C@H](CN(C)S(=O)(=O)c1ccccc1)[C@H](C)CN([C@@H](C)CO)S2(=O)=O,-26,107*,-3,-1,97*,28,14,35*
Cc1noc(C)c1S(=O)(=O)Nc1ccc2c(c1)CC(=O)N([C@H](C)CO)C[C@@H](C)[C@H](CN(C)Cc1ccncc1)O2,12,-52,1,2,nt,nt,nt,nt
C[C@@H]1CCCCO[C@@H](CN(C)Cc2ccc(C(F)(F)F)cc2)[C@@H](C)CN([C@H](C)CO)C(=O)c2cc(NS(=O)(=O)c3cccs3)ccc2O1,-22,81,0,nt,nt,nt,nt,nt
C[C@@H]1CCCCO[C@@H](CN(C)S(=O)(=O)c2ccccc2)[C@H](C)CN([C@@H](C)CO)C(=O)c2cc(NC(=O)Nc3ccc(C(F)(F)F)cc3)ccc2O1,-75,109*,2,nt,104*,115*,13,1
CCN1[C@@H]2c3ccc(C4=CCCCC4)c(=O)n3C[C@@H]2[C@@H](CO)[C@@H]1C(=O)OC,-1,97*,3,nt,-6,-18,-23,3
CN1C(=O)c2cc(NC(=O)Nc3ccc(Cl)cc3)ccc2OC[C@H]2O[C@@H](CC(=O)NCCN3CCCCC3)CC[C@H]21,0,-12,0,nt,nt,nt,nt,nt
COCCOC(=O)N1C(=O)[C@@]2(c3cc(C#Cc4ccc(OC)cc4)ccc31)[C@H](C(=O)N1CCN(c3ncccn3)CC1)[C@H]1C(=O)O[C@H](c3ccccc3)[C@H](c3ccccc3)N1[C@@H]2c1ccc(OCCO)cc1,nt,nt,nt,0,nt,nt,nt,nt
C[C@@H]1CN([C@@H](C)CO)S(=O)(=O)c2ccc(C#Cc3ccncc3)cc2O[C@@H]1CN(C)S(=O)(=O)c1ccc(F)cc1,-83*,114*,-5,3,?,51,34*,44*
Cc1ccccc1S(=O)(=O)N1CC[C@@H]2[C@@H](CO)N(C)c3ccc(-c4cccc(C#N)c4)cc3[C@@H]21,6,100*,-10,nt,99*,64,14,61*
SMILES,Pf Dd2 inh,T cruzi growth-1,KDM4C inh,IDH1 mut inh,T cruzi growth-2,T cruzi growth-3,3T3 cytotox,NIH3T3 tox 2
C[C@H]1CCCCO[C@@H](CN(C)Cc2ccc(C(F)(F)F)cc2)[C@@H](C)CN([C@@H](C)CO)C(=O)c2cc(NC(=O)c3ccncc3)ccc2O1,-47,24,0,3,nt,nt,nt,nt
CN(C)CCCNC(=O)C[C@@H]1CC[C@H]2[C@@H](COc3ccc(NC(=O)C4CCC4)cc3C(=O)N2C)O1,13,1,5,nt,nt,nt,nt,nt
C[C@@H]1CCCCO[C@@H](CN(C)Cc2ccccc2)[C@@H](C)CN([C@H](C)CO)C(=O)c2cc(NC(=O)Nc3ccc(F)cc3)ccc2O1,28,101*,0,nt,107*,56,12,14
CN1c2ccc(C#Cc3cccc(F)c3)cc2[C@H]2[C@H](CCN2S(=O)(=O)c2ccccc2F)[C@@H]1CO,1,30,0,nt,nt,nt,nt,nt
C[C@@H]1CN([C@H](C)CO)C(=O)Cc2cc(NC(=O)c3ccncc3)ccc2O[C@H]1CN(C)Cc1ccc(Oc2ccccc2)cc1,-17,105*,0,0,109*,36,4,103*
COc1cccc(-c2ccc3c(c2)[C@@H]2[C@@H](CCN2C(=O)C2CCOCC2)[C@H](CO)N3)c1,-46,111*,0,nt,90,52,-15,-6
COc1ccccc1C#Cc1ccc([C@H]2[C@H]3CN(C(=O)C4CCCC4)CCCCN3[C@H]2CO)cc1,27,114*,nt,nt,88,87,9,54*
